The test system of one assay is P388. Put plainly: Cytotoxicity against mouse P388 cells by MTT assay. Type of assay: functional. To be noted: read-out: ED50 (the source's name). The method, boiled down: (§1)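 Modified MTT colorimetric assay on P-388 mouse lymphocytic leukemia, HT-29 and A549 tumor cells; read-out ED50. Mithramycin as positive control.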
A general note: Tetrazolium dyes change colour on reduction, which living cells bring about.

The subject of another assay is HT-29. Put plainly: Cytotoxicity against human HT-29 cells by MTT assay. Type of assay: functional. To be noted: read-out: ED50 (the source's name). The method, boiled down: as §1
The next assay concerns A549. Briefly: Cytotoxicity against human A549 cells by MTT assay. Type of assay: functional. To be noted: read-out: ED50 (the source's name). The essentials:
as §1

The test system of another assay is Human betaherpesvirus 5. Put plainly: Antiviral activity against HCMV infected in HEL cells assessed as inhibition of virus-induced cytopathic effect after 7 days. Type of assay: functional, organism-based. To be noted: Human betaherpesvirus 5, HEL, 168 h; for EC50: read-out: ED50 (the source's name). The essentials: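 Confluent human embryonic lung (HEL) cells preincubated 1 h with or without various compound concentrations, then infected with HCMV at 1000 pfu per well. IC50 taken as concentration reducing virus-induced cytopathic effect by 50% after seven days versus untreated control.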
For orientation: Damage to the host cells serves as the signal in cytopathic effect assays.

Assay [1] has as its system RAW264.7. Put plainly: Antiinflammatory activity in mouse RAW264.7 cells assessed as inhibition of LPS-induced COX2 expression at 10 uM by immunoblot analysis. In kind it is functional. The essentials: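 Murine RAW 264.7 macrophages cultured in DMEM with 10% heat-inactivated FBS at 37 °C, 5% CO2. Cells were stimulated with LPS with or without compound. COX-2 protein was measured by immunoblot, with β-actin as housekeeping reference, and expressed as % of LPS-stimulated control cells. Statistics: one-way ANOVA, Student–Newman–Keuls post hoc test, P<0.05.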
Background: Immunoblotting shows a protein as a band on a membrane.

For assay [2], the system named is RAW264.7. Put plainly: Antiinflammatory activity in mouse RAW264.7 cells assessed as inhibition of LPS-induced iNOS expression at 10 uM by immunoblot analysis.

In brackets after ≈: the same amount, converted by molar mass. Activity calls are given as the source filed them. No cut-off for these calls is given here.

Usually IC50 stands for the concentration needed to halve the response being measured. As a reminder, the inhibition is the percentage by which the read-out fell short of the control. For the compound `C=C(C)[C@H]1C/C=C2/C(=O)O[C@H](C[C@@]3(C)CC(=O)[C@@H](CC(=O)C1)O3)[C@H]2O`, the EC50 in the assay with P388, in the assay on HT-29 and in the assay on A549 was more than 20 µg/mL throughout. Moreover, the IC50 in the assay on Human betaherpesvirus 5 is 1.9 µg/mL (≈ 5.45 µM). The result in the assay with RAW264.7 [1] was inactive. For the same compound, in the assay with RAW264.7 [2], the inhibition at 10 µM was 10.2%.

As to `C=C(C)[C@H]1CC[C@]23O[C@H]2[C@@H](C[C@@]2(C)CC(=O)[C@@H](CC(=O)C1)O2)OC3=O`, the EC50 was more than 20 µg/mL in the assay with P388, more than 20 µg/mL with HT-29, more than 20 µg/mL in the assay with A549 and more than 50 µg/mL with Human betaherpesvirus 5. For the same compound, the result in the assay on RAW264.7 [1] was inactive. Moreover, the inhibition at 10 µM with RAW264.7 [2] was found to be 47.2%.

As to `C=C(C)[C@@H]1CC(=O)C[C@H]2O[C@](C)(CC2=O)C[C@H]2OC(=O)[C@@]3(O[C@H]23)[C@@H](O)C1`, the EC50 was more than 20 µg/mL with P388, more than 20 µg/mL in the assay with HT-29, more than 20 µg/mL in the assay with A549 and more than 50 µg/mL in the assay on Human betaherpesvirus 5. Besides, the result in the assay on RAW264.7 [1] was inactive. Moreover, the inhibition at 10 µM in the assay on RAW264.7 [2] is 56.3%.

As for `C=C(C)[C@H]1C/C=C2/C(=O)O[C@H](C[C@@]3(C)CC(=O)[C@H](CC(=O)C1)O3)[C@H]2O`, the EC50 in the assay on P388 is more than 20 µg/mL; in the assay with HT-29, more than 20 µg/mL; with A549, more than 20 µg/mL; with Human betaherpesvirus 5, more than 50 µg/mL. Besides, in the assay with RAW264.7 [1], the result was inactive. Also, the inhibition at 10 µM in the assay with RAW264.7 [2] amounted to 17.4%.

Regarding `C=C(C)[C@H]1CCC2=C[C@@H](C[C@@]3(C)CC(=O)[C@H](CC(=O)C1)O3)OC2=O`, the EC50 in the assay on P388 is more than 20 µg/mL; with HT-29, more than 20 µg/mL; in the assay with A549 it was more than 20 µg/mL; in the assay on Human betaherpesvirus 5, more than 50 µg/mL.

In the case of `C=C(C)[C@H]1C/C=C(/C(=O)OC)CC(=O)C[C@@]2(C)CC(=O)[C@H](CC(=O)C1)O2`, the EC50 in the assay with P388 is more than 20 µg/mL; with HT-29, more than 20 µg/mL; with A549 it was more than 20 µg/mL; with Human betaherpesvirus 5, more than 50 µg/mL.

Regarding `C=C(C)[C@@H]1CC(=O)C[C@]23O[C@]4(C)C[C@H]5OC(=O)[C@H]([C@H]5[C@H]4C2=O)[C@H]3C1`, the EC50 in the assay with P388 was more than 20 µg/mL; with HT-29, more than 20 µg/mL; in the assay on A549, more than 20 µg/mL; in the assay on Human betaherpesvirus 5 it was more than 50 µg/mL.

For `C=C(C)[C@H]1CCC2=C[C@@H](C[C@@]3(C)CC(=O)[C@@H](CC(=O)C1)O3)OC2=O`, the EC50 was more than 20 µg/mL in the assay on P388, more than 20 µg/mL in the assay with HT-29, more than 20 µg/mL in the assay with A549 and more than 50 µg/mL with Human betaherpesvirus 5.

As to `C=C(C)[C@@H]1CC(=O)[C@H]2[C@H](C1)[C@@H]1C(=O)O[C@@H]3C[C@@]4(C)O[C@@H]2C(=O)[C@@H]4[C@H]13`, the EC50 in the assay on P388 was more than 20 µg/mL; with HT-29 it was more than 20 µg/mL; in the assay on A549 it was more than 20 µg/mL; in the assay on Human betaherpesvirus 5 it was more than 50 µg/mL.

As for `O=C(/C=C/c1ccc(O)c(O)c1)OCCc1ccccc1` [CAFFEIC ACID PHENETHYL ESTER], the inhibition at 10 µM with RAW264.7 [2] is 1.5%.

Regarding `C=C(C)[C@@H]1CC(=O)C[C@H]2O[C@](C)(CC2=O)C[C@@H](O)[C@@H]2O[C@]2(C(=O)OC)[C@@H](O)C1` [GYROSANIN A], the EC50 is 3.6 µg/mL (≈ 9.08 µM) with P388, more than 20 µg/mL with HT-29, more than 20 µg/mL with A549 and more than 50 µg/mL in the assay on Human betaherpesvirus 5. In addition, the outcome in the assay on RAW264.7 [1] was inactive. Also, the inhibition at 10 µM in the assay on RAW264.7 [2] is 66.9%.

For `C=C(C)[C@H]1C/C=C2/C(=O)O[C@H](C/C(C)=C/C(=O)[C@@H](O)CC(=O)C1)[C@H]2O` [GYROSANOLIDE A], the EC50 in the assay on P388 was more than 20 µg/mL; in the assay on HT-29 it was more than 20 µg/mL; in the assay with A549, more than 20 µg/mL; with Human betaherpesvirus 5, more than 50 µg/mL. Also, the outcome in the assay on RAW264.7 [1] was inactive. The inhibition at 10 µM in the assay with RAW264.7 [2] was determined as 55.2%.

On to `C=C(C)[C@H]1C/C=C2/C(=O)O[C@H](C/C(C)=C\C(=O)[C@@H](O)CC(=O)C1)[C@H]2O` [GYROSANOLIDE B], for which the EC50 with P388 is more than 20 µg/mL; in the assay with HT-29, more than 20 µg/mL; with A549, more than 20 µg/mL; in the assay on Human betaherpesvirus 5, more than 50 µg/mL. Further, the result in the assay with RAW264.7 [1] was inactive. The inhibition at 10 µM in the assay with RAW264.7 [2] is 18.6%.

As to `C=C(C)[C@H]1C/C=C2/C(=O)O[C@H](C/C(C)=C/C(=O)[C@H](OC)CC(=O)C1)[C@H]2O` [GYROSANOLIDE C], the EC50 in the assay on P388 was more than 20 µg/mL; in the assay on HT-29, more than 20 µg/mL; in the assay with A549, more than 20 µg/mL; in the assay on Human betaherpesvirus 5 it was more than 50 µg/mL. The outcome in the assay on RAW264.7 [1] was inactive. Further, in the assay on RAW264.7 [2], the inhibition at 10 µM is 10.6%.

For `C=C(C)[C@H]1CCC2=C[C@@H](C/C(C)=C/C(=O)[C@H](O)CC(=O)C1)OC2=O` [GYROSANOLIDE D], the EC50 is more than 20 µg/mL in the assay on P388, more than 20 µg/mL in the assay with HT-29, more than 20 µg/mL in the assay on A549 and more than 50 µg/mL in the assay with Human betaherpesvirus 5.

Take `C=C(C)[C@H]1CCC2=C[C@H](C[C@@]3(C)CC(=O)[C@@H](CC(=O)C1)O3)OC2=O` [GYROSANOLIDE E]: the EC50 with P388 was more than 20 µg/mL; with HT-29, more than 20 µg/mL; with A549, more than 20 µg/mL; in the assay on Human betaherpesvirus 5 it was more than 50 µg/mL.

For `C=C(C)[C@@H]1CC(=O)C[C@@H]2O[C@](C)(CC2=O)C[C@@H]2C=C(C(=O)O2)[C@@H](O)C1` [GYROSANOLIDE F], the EC50 is more than 20 µg/mL in the assay on P388, more than 20 µg/mL in the assay on HT-29, more than 20 µg/mL in the assay with A549 and more than 50 µg/mL with Human betaherpesvirus 5.

As for `CO[C@H](C(=O)[C@@H](O)[C@@H](C)O)[C@@H]1Cc2cc3cc(O[C@H]4C[C@@H](O[C@@H]5C[C@@H](O)[C@H](O)[C@@H](C)O5)[C@H](O)[C@@H](C)O4)c(C)c(O)c3c(O)c2C(=O)[C@H]1O[C@H]1C[C@@H](O[C@@H]2C[C@@H](O)[C@@H](O[C@@H]3C[C@](C)(O)[C@H](O)[C@@H](C)O3)[C@@H](C)O2)[C@H](O)[C@@H](C)O1` [PLICAMYCIN], the results for the EC50 in the assay with P388, in the assay on HT-29 and with A549 were 0.06 µg/mL (≈ 0.0553 µM), 0.08 µg/mL (≈ 0.0737 µM) and 0.07 µg/mL (≈ 0.0645 µM), respectively.

With `C=C(C)[C@@H]1CC(=O)CC2=C(C1)[C@@H]1C(=O)O[C@@H]3C[C@](C)(O)[C@H](C2=O)[C@H]13` [SCABROLIDE A], the EC50 in the assay on P388 is more than 20 µg/mL; in the assay on HT-29, more than 20 µg/mL; with A549, more than 20 µg/mL; in the assay with Human betaherpesvirus 5, more than 50 µg/mL.

Regarding `C=C(C)[C@@H]1CC(=O)CC2=C(C1)[C@@H]1C(=O)O[C@@H]3CC(C)=C(C2=O)[C@H]13` [YONAROLIDE], the EC50 in the assay on P388 was more than 20 µg/mL; in the assay on HT-29 it was more than 20 µg/mL; with A549, more than 20 µg/mL; in the assay with Human betaherpesvirus 5, more than 50 µg/mL.

(Values after ChEMBL document CHEMBL1157809, “Bioactive norditerpenoids from the soft coral Sinularia gyrosa” (Bioorg Med Chem, 2010).)
